Reference: ChEMBL document CHEMBL2062375, “Discovery of an orally efficacious inhibitor of anaplastic lymphoma kinase” (J Med Chem, 2012)

Experiments:
[1] = Half life in Sprague-Dawley rat at 10 mg/kg, po; type: ADME, organism-based; parameters: dose 10 mg/kg, route oral; settings: in vivo
Procedure, shortened: (§1)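 Rat PK. IV via the lateral tail vein, 1 mL/kg in 3% DMSO/30% Solutol/67% PBS, or oral gavage at 5 mL/kg in 40% HPβCD, after an overnight fast. Serial tail-vein blood was taken into heparin over 6 h. Plasma was acetonitrile-precipitated and analysed by LC-MS/MS. Parameters were noncompartmental, n = 3, mean ± SEM.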

[2] = biological target: Receptor-type tyrosine-protein kinase FLT3 (Homo sapiens) (UniProt P36888); settings: 1 uM
Receptor-type tyrosine-protein kinase FLT3 (Homo sapiens), sequence (P36888 whole entry): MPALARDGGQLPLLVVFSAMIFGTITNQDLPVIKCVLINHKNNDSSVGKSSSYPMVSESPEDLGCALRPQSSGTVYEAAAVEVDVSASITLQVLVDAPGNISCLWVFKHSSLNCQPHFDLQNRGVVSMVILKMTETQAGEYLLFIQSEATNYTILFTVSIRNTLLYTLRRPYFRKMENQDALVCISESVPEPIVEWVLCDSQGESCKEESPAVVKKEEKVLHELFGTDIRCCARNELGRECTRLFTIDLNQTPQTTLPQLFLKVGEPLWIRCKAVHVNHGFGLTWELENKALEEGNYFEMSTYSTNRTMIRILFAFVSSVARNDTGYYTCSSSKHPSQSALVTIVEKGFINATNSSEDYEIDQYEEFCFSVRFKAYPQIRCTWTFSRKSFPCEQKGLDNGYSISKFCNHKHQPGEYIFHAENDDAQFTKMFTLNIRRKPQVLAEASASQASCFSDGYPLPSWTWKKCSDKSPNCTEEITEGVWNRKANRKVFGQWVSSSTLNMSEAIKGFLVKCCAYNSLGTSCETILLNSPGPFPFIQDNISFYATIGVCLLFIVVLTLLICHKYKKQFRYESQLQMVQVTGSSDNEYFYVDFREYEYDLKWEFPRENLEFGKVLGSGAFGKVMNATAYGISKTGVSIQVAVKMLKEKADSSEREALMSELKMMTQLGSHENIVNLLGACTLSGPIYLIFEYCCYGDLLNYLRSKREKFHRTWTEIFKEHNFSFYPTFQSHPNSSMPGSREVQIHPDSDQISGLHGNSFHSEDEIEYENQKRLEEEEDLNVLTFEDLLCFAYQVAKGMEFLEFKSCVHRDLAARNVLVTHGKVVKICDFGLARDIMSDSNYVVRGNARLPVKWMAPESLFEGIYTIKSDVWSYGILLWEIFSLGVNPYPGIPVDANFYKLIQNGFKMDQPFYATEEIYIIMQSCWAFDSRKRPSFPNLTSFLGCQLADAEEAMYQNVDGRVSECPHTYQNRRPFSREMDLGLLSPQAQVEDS

[3] = biological target: Tyrosine-protein kinase Fer (Homo sapiens, UniProt P16591); experiment: Inhibition of human Fer
Tyrosine-protein kinase Fer, sequence (P16591 whole entry): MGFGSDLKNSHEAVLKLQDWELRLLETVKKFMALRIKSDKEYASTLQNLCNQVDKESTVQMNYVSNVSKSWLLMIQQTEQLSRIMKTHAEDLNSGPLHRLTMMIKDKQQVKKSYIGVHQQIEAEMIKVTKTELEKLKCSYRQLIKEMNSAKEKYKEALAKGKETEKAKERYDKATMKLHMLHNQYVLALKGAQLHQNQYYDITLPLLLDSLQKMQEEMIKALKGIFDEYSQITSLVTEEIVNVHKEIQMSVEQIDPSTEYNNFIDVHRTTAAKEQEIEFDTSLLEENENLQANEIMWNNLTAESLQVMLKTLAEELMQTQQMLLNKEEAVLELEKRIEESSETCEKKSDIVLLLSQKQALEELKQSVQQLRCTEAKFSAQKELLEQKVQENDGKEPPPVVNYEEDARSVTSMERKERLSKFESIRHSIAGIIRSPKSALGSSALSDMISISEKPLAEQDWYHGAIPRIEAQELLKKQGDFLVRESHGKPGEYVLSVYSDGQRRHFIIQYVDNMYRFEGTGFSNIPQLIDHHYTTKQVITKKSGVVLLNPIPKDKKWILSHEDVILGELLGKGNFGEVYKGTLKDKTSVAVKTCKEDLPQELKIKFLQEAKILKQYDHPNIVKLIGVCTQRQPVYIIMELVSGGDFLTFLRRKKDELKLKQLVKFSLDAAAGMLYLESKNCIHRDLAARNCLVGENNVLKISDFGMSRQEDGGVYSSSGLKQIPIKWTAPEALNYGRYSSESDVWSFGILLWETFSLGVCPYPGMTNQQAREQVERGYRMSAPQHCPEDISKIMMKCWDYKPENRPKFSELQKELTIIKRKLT

[4] = Oral bioavailability in cynomolgus monkey at 10 mg/kg; type: ADME, organism-based, Macaca fascicularis; settings: in vivo
Procedure, shortened: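 PK: overnight-fasted animals. Rat oral gavage 5 mL/kg in 40% HPβCD, serial tail-vein blood over 6 h. Dog oral gavage 1 mL/kg, monkey nasogastric 2 mL/kg, femoral-vein blood over 24 h. Plasma protein-precipitated with acetonitrile, LCMS/MS with internal standard; noncompartmental analysis, individual animals n = 3, mean ± SEM.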

[5] = biological target: Ribosomal protein S6 kinase alpha-1 (Homo sapiens, UniProt Q15418); experiment: Inhibition of human Rsk1
Ribosomal protein S6 kinase alpha-1, sequence (Q15418 whole entry): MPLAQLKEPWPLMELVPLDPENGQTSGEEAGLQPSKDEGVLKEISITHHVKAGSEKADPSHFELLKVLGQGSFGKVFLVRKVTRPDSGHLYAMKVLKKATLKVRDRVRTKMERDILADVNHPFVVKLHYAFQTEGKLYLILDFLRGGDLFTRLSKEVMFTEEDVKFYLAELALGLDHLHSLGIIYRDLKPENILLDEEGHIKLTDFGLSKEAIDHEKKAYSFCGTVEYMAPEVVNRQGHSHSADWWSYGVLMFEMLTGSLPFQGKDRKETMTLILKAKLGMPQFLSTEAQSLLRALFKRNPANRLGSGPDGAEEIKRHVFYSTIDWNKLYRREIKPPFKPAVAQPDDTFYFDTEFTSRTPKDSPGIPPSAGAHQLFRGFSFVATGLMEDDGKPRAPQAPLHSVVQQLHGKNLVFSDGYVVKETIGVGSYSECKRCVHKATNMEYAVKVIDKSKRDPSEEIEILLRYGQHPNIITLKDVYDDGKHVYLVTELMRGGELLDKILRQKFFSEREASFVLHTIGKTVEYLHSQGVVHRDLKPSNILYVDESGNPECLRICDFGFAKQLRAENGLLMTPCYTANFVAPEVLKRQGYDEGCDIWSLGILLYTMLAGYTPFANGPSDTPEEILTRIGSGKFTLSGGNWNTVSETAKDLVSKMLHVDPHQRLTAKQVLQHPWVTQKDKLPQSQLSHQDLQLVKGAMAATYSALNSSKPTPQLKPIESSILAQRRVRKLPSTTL
Procedure, shortened: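 Millipore KinaseProfiler activity assays on a 259-kinase panel; kinases inhibited by ≥90% at 1 μM then taken to full IC50 determination.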

Focal adhesion kinase 1 = Focal adhesion kinase 1 (Homo sapiens, UniProt Q05397); experiment: Inhibition of human FAK
Focal adhesion kinase 1, sequence (Q05397 whole entry): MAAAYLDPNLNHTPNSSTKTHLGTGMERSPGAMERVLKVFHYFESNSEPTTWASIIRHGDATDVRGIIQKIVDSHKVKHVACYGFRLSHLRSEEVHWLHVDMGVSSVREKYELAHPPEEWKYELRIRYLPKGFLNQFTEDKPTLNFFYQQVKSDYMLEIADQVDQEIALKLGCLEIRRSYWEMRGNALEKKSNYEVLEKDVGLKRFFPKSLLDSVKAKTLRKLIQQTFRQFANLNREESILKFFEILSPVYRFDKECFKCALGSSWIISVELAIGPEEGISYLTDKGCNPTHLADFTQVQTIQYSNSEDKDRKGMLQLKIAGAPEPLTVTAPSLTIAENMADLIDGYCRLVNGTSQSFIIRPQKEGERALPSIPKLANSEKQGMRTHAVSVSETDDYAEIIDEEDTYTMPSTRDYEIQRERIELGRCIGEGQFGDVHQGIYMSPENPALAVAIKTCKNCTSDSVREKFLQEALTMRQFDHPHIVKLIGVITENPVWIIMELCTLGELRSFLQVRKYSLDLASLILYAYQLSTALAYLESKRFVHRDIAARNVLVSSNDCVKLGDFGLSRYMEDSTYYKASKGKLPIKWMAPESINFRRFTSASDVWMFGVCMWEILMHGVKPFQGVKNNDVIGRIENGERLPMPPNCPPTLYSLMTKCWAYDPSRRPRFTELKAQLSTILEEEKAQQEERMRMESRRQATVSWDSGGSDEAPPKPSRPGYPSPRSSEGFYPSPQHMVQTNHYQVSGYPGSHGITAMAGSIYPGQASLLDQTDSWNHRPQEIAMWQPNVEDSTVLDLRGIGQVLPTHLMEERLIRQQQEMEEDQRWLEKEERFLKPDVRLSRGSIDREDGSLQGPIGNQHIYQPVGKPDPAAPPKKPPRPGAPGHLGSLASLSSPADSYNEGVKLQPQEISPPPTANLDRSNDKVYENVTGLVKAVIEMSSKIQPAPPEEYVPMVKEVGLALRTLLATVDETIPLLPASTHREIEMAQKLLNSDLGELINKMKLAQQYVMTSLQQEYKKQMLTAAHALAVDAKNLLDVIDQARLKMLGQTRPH
Procedure, shortened: (§2)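 Commercial activity-assay panel of 259 kinases. Each kinase was first screened at 1 μM, and those inhibited by ≥90% went on to full IC50 determination.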

[6] = Half life in SCID mouse at 10 mg/kg, po; type: ADME, organism-based; parameters: dose 10 mg/kg, route oral; settings: in vivo
Procedure, shortened: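 Mouse PK. IV via the lateral tail vein in 3% DMSO/30% Solutol/67% PBS, or oral gavage in 100% PEG400, 100 μL dose volume, after an overnight fast. Trunk blood was taken from three mice per time point over 6 h. Plasma was acetonitrile-precipitated and analysed by LC-MS/MS. Parameters were derived noncompartmentally.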

[7] = Volume of distribution in SCID mouse at 1 mg/kg, iv; type: ADME, organism-based; parameters: dose 1 mg/kg, route intravenous; settings: in vivo
Procedure, shortened: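 Mouse IV PK: lateral tail vein dosing, 100 μL in 3% DMSO/30% Solutol/67% PBS; trunk blood from three mice per time point over 6 h. Plasma precipitated with acetonitrile, drug quantified by LCMS/MS against internal standard; noncompartmental analysis.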

Mus musculus = experiment: Toxicity in SCID mouse xenografted with human KARPAS299 cells expressing NPM-ALK assessed as effect on body weight at 10 to 30 mg/kg, po bid; type: organism-based, KARPAS-299; parameters: dose 10-30 mg/kg, route oral; settings: in vivo
Procedure, shortened: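 Female SCID/beige mice (6–8 weeks), Karpas-299 cells implanted sc in left flank; at ~600 mm³ randomized (8–10/group), dosed orally in PEG400, 100 μL, b.i.d. for 12 days. Body weight every 2–3 days; plasma and tumor sampled 2 h after final dose, drug by LCMS/MS; Mann–Whitney rank sum statistics.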

[8] = Half life in Beagle dog at 1 mg/kg, iv; type: ADME, organism-based, Canis lupus familiaris; parameters: dose 1 mg/kg, route intravenous; settings: in vivo
Procedure, shortened: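 Dog and monkey PK. IV 0.5 mL/kg in 40% HPβCD via the saphenous vein. Oral dosing was 1 mL/kg by gavage in dogs and 2 mL/kg by nasogastric tube in monkeys, after an overnight fast. Serial femoral-vein blood was taken into heparin over 24 h. Plasma was acetonitrile-precipitated and analysed by LC-MS/MS. Parameters were noncompartmental, n = 3, mean ± SEM.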

[9] = AUC (0 to 12 hrs) in rat 10 mg/kg, po; type: ADME, organism-based; parameters: time < 12 hr, dose 10 mg/kg, route oral; settings: plasma
Procedure, shortened: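 Rat oral dose escalation at 10, 30, 55 and 100 mg/kg. Gavage at 5 mL/kg in 40% HPβCD after an overnight fast. Serial tail-vein blood was drawn into heparinized tubes. Plasma was protein-precipitated with acetonitrile and assayed by LC-MS/MS. Cmax and AUC0–12 were derived noncompartmentally; n = 2 at 10 mg/kg.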

[10] = biological target: Serine/threonine-protein kinase Chk2 (Homo sapiens, UniProt O96017); experiment: Inhibition of human CHK2; procedure, shortened: as §2
Serine/threonine-protein kinase Chk2, sequence (O96017 whole entry): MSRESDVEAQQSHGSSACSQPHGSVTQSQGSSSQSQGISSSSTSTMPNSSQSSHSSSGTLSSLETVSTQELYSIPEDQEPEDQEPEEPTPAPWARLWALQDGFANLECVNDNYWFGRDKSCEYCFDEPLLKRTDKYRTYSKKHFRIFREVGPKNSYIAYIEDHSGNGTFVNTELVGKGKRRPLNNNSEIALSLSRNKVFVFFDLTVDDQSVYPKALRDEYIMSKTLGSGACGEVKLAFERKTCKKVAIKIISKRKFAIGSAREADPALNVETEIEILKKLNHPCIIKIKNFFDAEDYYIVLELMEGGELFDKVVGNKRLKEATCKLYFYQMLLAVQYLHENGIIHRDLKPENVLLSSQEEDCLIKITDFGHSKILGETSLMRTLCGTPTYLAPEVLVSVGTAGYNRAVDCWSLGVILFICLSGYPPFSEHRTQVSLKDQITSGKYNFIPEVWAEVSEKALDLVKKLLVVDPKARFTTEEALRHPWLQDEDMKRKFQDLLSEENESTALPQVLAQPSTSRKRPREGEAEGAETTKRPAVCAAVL

[11] = Half life in Sprague-Dawley rat at 1 mg/kg, iv; type: ADME, organism-based; parameters: dose 1 mg/kg, route intravenous; settings: in vivo; procedure, shortened: as §1
[12] = Drug level in SCID mouse tumor xenografted with human KARPAS299 cells expressing NPM-ALK at 30 mg/kg, po after 24 hrs by LC-MS/MS analysis; type: ADME, organism-based, Neoplasm, KARPAS-299; parameters: dose 30 mg/kg, route oral; settings: read-out: Drug uptake

Structure (SMILES): COc1c(Nc2ncc(Cl)c(N[C@H]3[C@@H](C(N)=O)[C@@H]4C=C[C@H]3C4)n2)ccc2c1CC[C@@H](N1CCOCC1)CC2
- half-life [1]: 6.2 h
- inhibition [2]: > 90%
- IC50 [3]: 85 nM
- bioavailability [4]: 16%
- IC50 [5]: 61 nM
- IC50 (Focal adhesion kinase 1): 133 nM
- half-life [6]: 1.8 h
- Vd [7]: 0.8 L/kg
- Activity (Mus musculus): Non-toxic
- half-life [8]: 2.4 h
- AUC(0-t) at 12 h [9]: 2570 ng·h/mL
- IC50 [10]: 29 nM
- half-life [11]: 0.9 h
- concentration at 24 h [12]: 100 ng/g
